Among the data in ChEMBL document CHEMBL1138681, “Identification of structurally diverse growth hormone secretagogue agonists by virtual screening and structure-activity relationship analysis of 2-formylaminoacetamide derivatives” (J Med Chem, 2004) are Activity, Ki and IC50 values, retold here.

The source made the active and inactive calls. The rule behind the calls is not given here.

In experiment [1] the target is T1, Growth hormone secretagogue receptor type 1 (Homo sapiens, UniProt Q92847). The experiment is described as follows: Tested for growth hormone secretagogue activity in A93 cell line using a calcium flux assay at 10 uM (Relative to compound T1). In kind it is functional, cell-based. On the technique in general: Calcium assays in cells follow changes in intracellular calcium, usually with a dye or a luminescent sensor.

Experiment [2] deals with T1, Growth hormone secretagogue receptor type 1. Kind of experiment: Binding affinity for human growth hormone secretagogue receptor was determined using [125I]ghrelin. The essentials: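 Competition binding with (125I)ghrelin (human) at the GHS receptor, run by a contract laboratory following published methods. Ki values were derived from binding curves.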
Experiment [3] shares this target. The experiment is described as follows: Tested for growth hormone secretagogue activity in A93 cell line using a calcium flux assay at 10 uM (Relative to compound T1); NA means not active. In kind it is functional, cell-based.
Experiment [4] shares this target. Kind of experiment: Binding affinity for human growth hormone secretagogue receptor using [125I]ghrelin; NA means not active. A digest of the protocol:
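Radioligand displacement with (125I)ghrelin (human) at GHS receptor, run by a contract lab following published methods; Ki values reported; binding curves in supplement.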

T1 sequence (Q92847 whole entry): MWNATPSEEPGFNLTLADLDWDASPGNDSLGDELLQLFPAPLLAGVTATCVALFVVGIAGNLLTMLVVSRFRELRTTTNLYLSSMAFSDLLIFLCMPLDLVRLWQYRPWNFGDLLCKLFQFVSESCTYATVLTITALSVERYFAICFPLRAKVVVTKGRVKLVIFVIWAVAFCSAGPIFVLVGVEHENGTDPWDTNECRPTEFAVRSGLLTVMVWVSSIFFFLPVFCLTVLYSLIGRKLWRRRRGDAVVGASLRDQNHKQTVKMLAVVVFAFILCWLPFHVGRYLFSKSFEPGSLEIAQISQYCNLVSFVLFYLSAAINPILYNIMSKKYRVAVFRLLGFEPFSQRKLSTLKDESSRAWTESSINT

Take `CCN(CC)CCCN(C(=O)c1ccc(-c2ccccc2)[nH]1)C(C)C(=O)NC1CCCCC1` (stereo unspecified): in experiment [1], the Activity came to 0.96. Besides, the Ki – broadly, the equilibrium dissociation constant of an inhibitor or competing ligand from its target – in experiment [2] is 1920 nM.

As for `CCN(CC)CCCN(C(=O)c1ccc(-c2ccccc2)[nH]1)C(C(=O)NC1CCCCC1)c1ccc(O)cc1` (stereo unspecified), in experiment [1], the Activity is 0.52. This molecule also displayed a Ki in experiment [2] of 1320 nM.

For the molecule `O=C(NC1CCCCC1)C(c1ccc(F)cc1)N(C(=O)c1ccc(-c2ccccc2)[nH]1)C1CCCCC1` (stereo unspecified), the outcome in experiment [3] was inactive.

As to `CCN(CC)CCN(C(=O)c1ccc(-c2ccccc2)[nH]1)C(C(=O)NC1CCCCC1)c1ccc(F)cc1` (stereo unspecified), the Activity in experiment [1] came to 0.24. Moreover, the Ki in experiment [2] stood at 1370 nM.

Take `CCN(CC)CCCN(C(=O)c1ccc(-c2ccccc2)[nH]1)C(C(=O)NCc1ccc(F)cc1)c1ccc(F)cc1` (stereo unspecified): in experiment [1], the Activity stood at 0.45. Moreover, the affinity in experiment [2], expressed as Ki, was 1150 nM.

Regarding `O=C(NC1CCCCC1)C(c1ccc(F)cc1)N(C(=O)c1ccc(-c2ccccc2)[nH]1)c1ccccc1` (stereo unspecified), the outcome in experiment [3] was inactive.

`O=C(NC1CCCCC1)C(c1ccc(F)cc1)N(CCN1CCOCC1)C(=O)c1ccc(-c2ccccc2)[nH]1` (stereo unspecified): the outcome in experiment [3] was inactive.

With `CCN(CC)CCCN(C(=O)c1ccc(-c2ccccc2)[nH]1)C(C(=O)NC1CCCCC1)c1ccc(C)cc1` (stereo unspecified), the result in experiment [3] was inactive.

`Cc1ccc(CC(C(=O)NC2CCCCC2)N(C(=O)c2ccc(-c3ccccc3)[nH]2)C2CCCC2)o1` (stereo unspecified): in experiment [3], the result was inactive.

On to `O=C(NC1CCCC1)C(c1ccncc1)N(CCCN1CCOCC1)C(=O)c1ccc(-c2ccccc2)[nH]1` (stereo unspecified), for which the result in experiment [3] was inactive.

As to `CCN(CC)CCN(C(=O)c1ccc(-c2ccccc2)[nH]1)C(C(=O)NC1CCCCC1)c1c[nH]c2ccccc12` (stereo unspecified), the result in experiment [3] was inactive.

As for `CCCCC(C(=O)NC1CCCCC1)N(CCCN(CC)CC)C(=O)c1ccc(-c2ccccc2)[nH]1` (stereo unspecified), the Activity in experiment [1] amounted to 1.6. Affinity in experiment [2] was put at a Ki of 280 nM.

As to `Cc1ccc(CC(C(=O)NC2CCCCC2)N(Cc2ccccc2)C(=O)c2ccc(-c3ccccc3)[nH]2)o1` (stereo unspecified), the outcome in experiment [3] was inactive.

With `CCN(CC)CCCN(C(=O)c1snc(C(N)=O)c1N)C(C(=O)NC1CCCCC1)c1ccc(F)cc1` (stereo unspecified), the outcome in experiment [3] was inactive.

For `CCN(CC)CCCN(C(=O)CCN1CCCc2ccccc21)C(C(=O)NC1CCCCC1)c1ccc(F)cc1` (stereo unspecified), the Activity in experiment [1] is 0.31. Moreover, the Ki in experiment [2] is 2030 nM.

In the case of `CCN(CC)CCCN(C(=O)c1ccc(-c2ccccc2)[nH]1)C(C)C(=O)NC(C)(C)C` (stereo unspecified), the Activity in experiment [1] worked out at 0.38. The molecule further showed a Ki in experiment [2] of 1180 nM.

With `CCN(CC)CCCN(C(=O)c1ccc(-c2ccccc2)[nH]1)C(C(=O)NC1CCCCC1)c1ccc(F)cc1` (stereo unspecified), in experiment [1], the Activity came to 0.57. In addition, the affinity in experiment [2] corresponds to a Ki of 1290 nM.

As to `CCN(CC)CCN1C(=O)[C@@](O)(c2ccccc2Cl)c2c1cc(C(N)=O)cc2C(F)(F)F`, in experiment [2], the concentration for half-maximal inhibition (IC50) (commonly the concentration at which inhibition is half-maximal) was 1.2 nM.

Consider `CCN(CC)CCCN(C(=O)c1ccc(-c2ccccc2)[nH]1)C(C(=O)NC1CCCCC1)c1cc(OC)ccc1OC` (stereo unspecified), for which the result in experiment [3] was inactive.

Take `CCN(CC)CCCN(C(=O)c1ccc(-c2ccccc2)[nH]1)C(C(=O)NC1CCCCC1)c1ccc(OC)c(OC)c1` (stereo unspecified): the Activity in experiment [1] is 0.32. Moreover, in experiment [2], the Ki is 2630 nM.

On to `O=C(NC1CCCC1)C(c1ccncc1)N(C(=O)c1ccc(-c2ccccc2)[nH]1)c1ccccc1` (stereo unspecified), for which, in experiment [3], the result was inactive.

`CCN(CC)CCCN(C(=O)c1ccc(-c2ccccc2)[nH]1)C(C(=O)NC1CCCCC1)c1ccncc1` (stereo unspecified): the Activity in experiment [1] is 1.16. This molecule had a Ki in experiment [2] of 910 nM.

Consider `O=C(NC1CCCCC1)C(c1ccc(F)cc1)N(CCCN1CCOCC1)C(=O)c1ccc(-c2ccccc2)[nH]1` (stereo unspecified), for which, in experiment [4], the inhibition constant (Ki) entry is recorded as “Not Active”.

In the case of `CCN(CC)CCN(C(=O)c1ccc(CN2CCCCC2)o1)C(C(=O)NC1CCCCC1)c1ccc(F)cc1` (stereo unspecified), in experiment [4], the inhibition constant (Ki) entry is “Not Active”.

On to `CCN(CC)CCCN(C(=O)Cn1nnc(-c2ccc(OC)c(OC)c2)n1)C(C(=O)NC1CCCCC1)c1ccc(F)cc1` (stereo unspecified), for which the result in experiment [3] was inactive.

In the case of `CCN(CC)CCCN(C(=O)c1ccc(-c2ccccc2)[nH]1)C(C(=O)NC1CCCCC1)c1ccco1` (stereo unspecified), the result in experiment [3] was inactive.

For `CCOC(=O)CN(C(=O)c1ccc(-c2ccccc2)[nH]1)C(C)C(=O)NC1CCCCC1` (stereo unspecified), the outcome in experiment [3] was inactive.

Turning to `COc1ccc(CN(C(=O)c2ccc(-c3ccccc3)[nH]2)C(C(=O)NC2CCCCC2)c2ccc(F)cc2)cc1` (stereo unspecified), in experiment [3], the result was inactive.

In the case of `CCC(C(=O)NC1CCCCC1)N(CCCN(CC)CC)C(=O)c1ccc(-c2ccccc2)[nH]1` (stereo unspecified), in experiment [1], the Activity was 1.23. In experiment [2], this molecule displayed an inhibitory constant (Ki) of 220 nM.

Take `CC(C)(C)NC(=O)C(c1ccc(F)cc1)N(CCCN1CCOCC1)C(=O)c1ccc(-c2ccccc2)[nH]1` (stereo unspecified): in experiment [4], the inhibitory constant (Ki) entry is “Not Active”.

In the case of `CCN(CC)CCCN(C(=O)c1ccc(-c2ccccc2)[nH]1)C(C(=O)NC1CCCCC1)c1cccs1` (stereo unspecified), in experiment [3], the result was inactive.

`CCCC(C(=O)NC1CCCCC1)N(CCCN(CC)CC)C(=O)c1ccc(-c2ccccc2)[nH]1` (stereo unspecified): in experiment [1], the Activity is 1.37. Further, the inhibition constant Ki in experiment [2] came to 870 nM.

As to `CCN(CC)CCCN(C(=O)c1ccc(-c2ccccc2)[nH]1)C(C(=O)NC1CCCCC1)c1cc(OC)c(OC)c(OC)c1` (stereo unspecified), the result in experiment [3] was inactive.

Take `O=C(NC1CCCCC1)C(c1ccc(F)cc1)N(CCCN1CCOCC1)C(=O)c1ccc(CN2CCOCC2)o1` (stereo unspecified): the outcome in experiment [3] was inactive.

With `CCN(CC)CCN(C(=O)c1ccc(CN2CCCCC2)o1)C(C(=O)NC1CCCCC1)c1ccc(N(C)C)cc1` (stereo unspecified), in experiment [3], the result was inactive.

In the case of `COc1ccc(CN(C(=O)c2ccc(-c3ccccc3)[nH]2)C(C)C(=O)NC2CCCCC2)cc1` (stereo unspecified), the outcome in experiment [3] was inactive.

Consider `CCN(CC)CCCN(C(=O)c1ccc(-c2ccccc2)[nH]1)C(Cc1ccc(C)o1)C(=O)NC1CCCCC1` (stereo unspecified), for which the Activity in experiment [1] was 0.28. In experiment [2], this molecule yielded a Ki of 1170 nM.

In the case of `CCOc1ccc(C(C(=O)NC2CCCCC2)N(CCCN(CC)CC)C(=O)c2ccc(-c3ccccc3)[nH]2)cc1` (stereo unspecified), the result in experiment [3] was inactive.
